From PubChem BioAssay
Most compounds without a hit are left out; they make up all but 1.9% or so of the library.
PLCg1 inh = inhibitors of human phospholipase C gamma1; inhibition, % at 12.2 µM; purified PLC-gamma1, fluorogenic substrate, fluorescence; 0.84% of 370,000 active; P19174
sPLA2-III inh = Inhibits HGIII-sPLA2 liposome hydrolysis, primary screen | 0.56% of 370,000 active | inhibition, % at 12.2 µM | QFRET BODIPY PC-A2 liposome hydrolysis, fluorescence | Q9NZ20;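 active means inhibition above mean plus 3 SD of compounds lying within the high and low control bounds, cut at about 19% in these data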
Target sequence (Q9NZ20 whole entry, looked up): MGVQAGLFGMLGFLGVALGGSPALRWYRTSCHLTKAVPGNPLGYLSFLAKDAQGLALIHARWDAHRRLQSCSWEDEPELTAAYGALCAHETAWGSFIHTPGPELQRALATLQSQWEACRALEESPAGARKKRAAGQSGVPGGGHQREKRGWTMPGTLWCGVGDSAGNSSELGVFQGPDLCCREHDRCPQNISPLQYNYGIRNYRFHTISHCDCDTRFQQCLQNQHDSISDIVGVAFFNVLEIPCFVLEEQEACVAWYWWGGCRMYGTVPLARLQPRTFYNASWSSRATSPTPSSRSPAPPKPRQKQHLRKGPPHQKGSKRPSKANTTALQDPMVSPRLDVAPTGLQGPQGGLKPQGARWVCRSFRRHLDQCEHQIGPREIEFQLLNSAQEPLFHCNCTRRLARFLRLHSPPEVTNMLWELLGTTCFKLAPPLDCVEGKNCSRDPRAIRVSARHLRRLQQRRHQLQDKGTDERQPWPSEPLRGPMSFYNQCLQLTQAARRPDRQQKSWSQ
Tb MetRS inh = Trypanosoma brucei MetRS inhibition; purified T. brucei MetRS, ATP depletion, Kinase-Glo luminescence; inhibition, % at 11.9 µM; 0.4% of 360,000 active;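 active means inhibition above a per-plate cutoff of the control wells' mean inhibition plus 3 SD, cut at about 5.5% in these data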
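Test system – parasite MetRS enzyme · Reagent – substrates ATP, L-methionine and bulk Escherichia coli tRNA · Doses – 11.9 µM compound single dose, 0.9% DMSO · Times – 15 min enzyme-compound preincubation, 2 h reaction, 10 min detection, 25 °C · Signal – Kinase-Glo luminescence, ATP depletion format · Controls – DMSO-only wells as low control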
PLCb3 inh = inhibitors of human phospholipase C beta3 | inhibition, % at 12.2 µM | 0.18% of 370,000 active | Q01970 | Purified PLC-beta3, fluorogenic substrate, fluorescence; in the data active means inhibition above about 11%
PLCg1 ctr = inhibits human PLC-gamma1 in PLC-beta3 counter-screen | inhibition, % at 12.3 µM | purified PLC-gamma1, fluorogenic substrate, fluorescence | shares compounds with PLCg1 inh | 3.1% of 3,300 active
PLCb3 confirm = confirmation of human PLC-beta3 inhibitors; shares compounds with PLCg1 inh; purified PLC-beta3, fluorogenic substrate fluorescence; 1% of 3,300 active; inhibition, % at 12.3 µM; in the data active means inhibition above about 11%
A number is an active result; – = inactive; · = not tested or not shown. Unless noted, no stated cut-off is given here; in the data, active means inhibition above about 9.5%; inactive means the rest.

SMILES | PLCg1 inh | sPLA2-III inh | Tb MetRS inh | PLCb3 inh | PLCg1 ctr | PLCb3 confirm
Cc1ccc2c(c1)c(N=Nc1cccc(C(=O)O)c1)c(O)n2C | 13.2 | – | – | – | – | –
Clc1ccc(SCCCCN2CCOCC2)cc1 | 14 | – | – | – | – | –
COC(=O)C[C@@H]1CC[C@H]2[C@@H](COc3ccc(NC(=O)NC(C)C)cc3C(=O)N2C)O1 | – | – | · | – | · | ·
CCN(CC)C(=O)CC[C@H]1CC[C@]2(CCCN(C(=O)c3ccccc3)C2)O1 | – | – | · | – | · | ·
O=C(O)c1nc(-c2ccccc2)n(-c2ccccc2)n1 | – | – | – | – | · | ·
Clc1ccc(CSc2nnc(NC3=NCCCCC3)s2)cc1 | – | – | – | 11 | – | –
O=C(Cn1c(=O)c2cccn2c2cccnc21)NCCCN1CCN(c2ccc(Cl)cc2)CC1 | – | – | · | – | · | ·
O=C(CCS(=O)(=O)c1ccccc1F)Nc1ccc(N2CCN(Cc3ccccc3)CC2)cc1 | 10.5 | – | – | – | – | –
CCN(CC)C(=O)c1[nH]cnc1C(=O)N[C@H](C)c1ccccc1 | – | – | – | 13.8 | – | –
CC1(C)Cc2c(sc(/N=C/N3CCCC3)c2C#N)C(C)(C)N1 | 19 | – | – | 13 | – | –
CCCCNc1cccc2c1S(=O)(=O)N[C@H](Cc1ccccc1)CO2 | – | – | · | – | · | ·
N#Cc1nc(COc2ccc(Cl)cc2Cl)oc1N1CCN(c2ccccc2)CC1 | – | – | – | – | · | ·
CC(NC(=O)COC(=O)Cc1ccccc1[N+](=O)[O-])c1ccccc1 (stereo not given) | – | – | – | – | · | ·
Cn1cc(C2(c3c[nH]c4ccccc34)CCN(C(=O)OC(C)(C)C)CC2)c2ccccc21 | – | – | · | – | · | ·
COC(=O)[C@]12C[C@H](CC(=O)N3CCCC3)C(=O)N(Cc3cccc4ccccc34)C1=C[C@H](C1CCCC1)O[C@@H]2C | – | – | · | – | · | ·
O=c1c2cc3cc(Cl)ccc3nc2ncn1N1CCCCC1 | – | – | · | – | · | ·
O=C1CN(C(=O)c2ccccc2C(=O)O)c2ccccc2N1 | – | – | – | – | · | ·
CN(C)S(=O)(=O)c1cc(C(=O)NCC2CCCO2)c(Cl)cc1Cl (stereo not given) | 9.5 | – | – | – | – | –
O=C(COC(=O)CCc1nc2ccccc2s1)Nc1ccc(S(=O)(=O)N2CCOCC2)cc1 | – | – | – | – | · | ·
Cc1cnc(C(=O)OCC(=O)Nc2ccc(Cl)cc2)cn1 | 12 | – | – | – | – | –
CN(C)C(=O)c1ccccc1Sc1cc(Cl)ccc1Cl | 15.2 | – | – | – | – | –
O=C(OCc1cn(Cc2cc(F)ccc2F)nn1)N1CCOCC1 | – | – | · | – | · | ·
CN1C(=O)N(CC(=O)Nc2cccc(S(=O)(=O)N(C)c3ccccc3)c2)C(=O)C12CCCCC2 | 14.3 | – | – | – | – | –
O=C(Cc1ccccc1)Nc1ccc(N2CCOCC2)cc1N1CCOCC1 | 14.7 | – | – | – | – | –
O=C1NC(=S)N/C1=C/c1cccnc1 | 11.3 | – | – | – | – | –
SMILES | PLCg1 inh | sPLA2-III inh | Tb MetRS inh | PLCb3 inh | PLCg1 ctr | PLCb3 confirm
C[C@H](CO)N1C[C@H](C)[C@H](CN(C)Cc2ccncc2)Oc2ccc(NC(=O)Nc3ccc(C(F)(F)F)cc3)cc2CC1=O | – | – | – | – | · | ·
COc1ccc(Cn2c(NC(=O)c3ccccc3)nc(Cc3ccccc3)c2-c2ccccc2)c(OC)c1 | – | – | · | – | · | ·
Cc1ccc(NC(=S)NC2CC3CCC(C2)N3Cc2ccco2)cc1C (stereo not given) | 13.4 | – | – | – | – | –
COCc1nnc(NC(=O)c2ccc(NC(C)=O)cc2)s1 | – | – | – | 14.0 | – | –
O=C(CSc1nnc(-c2ccncc2)n1-c1ccccc1)Nc1cccc2ccccc12 | – | – | · | – | · | ·
C[C@H](NC(=O)[C@@H]1CSC2c3ccccc3C(=O)N21)C(=O)NCCc1ccc(F)cc1 (stereo not given in full) | 12.4 | – | – | – | – | –
CCOC(=O)Cc1csc(NC(=O)COc2ccccc2)n1 | 11 | – | – | – | – | –
COCCCn1c(-c2ccc(Cl)cc2)n[nH]c1=S | – | – | – | – | · | ·
Cc1ccc(CNC(=O)[C@@H](Cc2ccccc2)NC(=O)[C@H]2O[C@@H](n3ccc(N)nc3=O)[C@H](O)[C@@H]2O)o1 | – | – | · | – | · | ·
O=[N+]([O-])c1ccc(Cl)c(/C=N/NC(=S)Nc2ccccc2)c1 | – | – | – | – | · | ·
COc1ccc(NS(=O)(=O)c2cc(N)ccc2N2CCOCC2)cc1 | – | – | – | – | · | ·
O=C(c1ccccc1)N1CCN=C1SCc1ccc([N+](=O)[O-])cc1 | 9.6 | – | – | – | – | –
CC(=O)NC1CCCCN(Cc2ccc(Cl)cc2)C1=O (stereo not given) | – | – | · | – | · | ·
O=c1cc(-c2ccccc2)nc(SCCOc2ccccc2Cl)[nH]1 | 11.6 | – | – | – | – | –
O=C(O)/C=C/C(=O)NCCc1ccccc1 | 10 | – | – | – | – | –
O=C1c2cccnc2-c2ncccc21 | – | – | – | – | · | ·
O=C1C(=O)N(CCO)C(c2ccc(Br)cc2)/C1=C(\O)c1ccccc1 (stereo not given) | 12 | – | – | – | – | –
O=C(O)c1[nH]c2ccccc2c1C(c1cc(Cl)cc([N+](=O)[O-])c1O)c1c(C(=O)O)[nH]c2ccccc12 | 16.1 | – | – | – | 31.3 | –
O=C(Cn1nnc(-c2ccc(N3CCOCC3)cc2)n1)c1cccc(F)c1 | – | – | · | – | · | ·
CCN(CC)c1nc(N)c([N+](=O)[O-])c(NCCO)n1 | 10.3 | – | – | – | – | –
Cc1ccc(S(=O)(=O)c2c(N)n(CCCN(C)C)c3nc4ccccc4nc23)cc1 | – | – | – | – | · | ·
O=C(NNC(=S)Nc1cccc(Cl)c1)c1ccccc1 | – | – | – | – | · | ·
O=C(CCCn1c(=S)[nH]c2cc3c(cc2c1=O)OCO3)N1CCN(c2ccccc2)CC1 | – | – | – | – | · | ·
CN1[C@H](Cc2ccccc2)COc2cccc(N3CCCC3)c2S1(=O)=O | – | – | · | – | · | ·
COC(=O)[C@]12C[C@H](CC(=O)N3CCCCC3)C(=O)N(Cc3cccc4ccccc34)C1=C[C@H](C(C)(C)C)O[C@@H]2C | – | – | · | – | · | ·
SMILES | PLCg1 inh | sPLA2-III inh | Tb MetRS inh | PLCb3 inh | PLCg1 ctr | PLCb3 confirm
O=C(CSc1nnc(COc2ccccc2)n1-c1ccccc1)Nc1ccc(S(=O)(=O)Nc2nccs2)cc1 | – | – | · | – | · | ·
COc1ccc2c(c1)O[C@@]1(CCCC[C@@H]1C)CC2=O | – | – | – | – | · | ·
O=c1[nH]nc(-c2ccc(NCCO)c([N+](=O)[O-])c2)c2ccccc12 | – | – | – | – | · | ·
COc1ccc(-c2cc(-c3nnc(SCC(=O)Nc4nccs4)n3N)[nH]n2)cc1 | – | – | · | – | · | ·
CC(C)C(NC(=O)OCc1ccccc1)C(=O)NCC(=O)OC(C)(C)C (stereo not given) | – | – | – | 15.1 | – | –
COc1ccc(C(=O)NCC(=O)OC2CCCCC2=O)cc1 (stereo not given) | – | – | – | 13.6 | – | –
